Activity calls are given as the source filed them. The rule behind the calls is not given here.
Assays:
A549 = experiment: Cytostatic activity against human A549 cells after 72 hrs by MTT assay; type: functional, cell-based; conditions: A549, 72 h
Procedure, shortened: (§1)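 IC50 is the concentration that cuts cell growth by 50%, read by quantitative metabolic MTT staining after a 3-day treatment. The resistant sublines were made by raising the concentration of the cytotoxic drug step by step. CEM-DNR-bulk (daunorubicin-selected) stably overexpresses mrp-1. K562-TAX (paclitaxel-selected) expresses only mdr-1. HCT116p53−/− carries null p53 alleles. BJ and MRC-5 are nonmalignant fibroblasts.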

HCT-116 [1] = experiment: Cytostatic activity against human HCT116 cells after 72 hrs by MTT assay; type: functional, cell-based; conditions: HCT-116, 72 h; procedure, shortened: as §1
HCT-116 [2] = experiment: Cytostatic activity against p53-deficient human HCT116 cells after 72 hrs by MTT assay; type: functional, cell-based; conditions: HCT-116, 72 h; procedure, shortened: as §1
Hepatitis C virus [3] = experiment: Antiviral activity against Hepatitis C virus subtype 1b infected in human HuH7 cells; type: functional, organism-based, Hepacivirus hominis; conditions: genotype 1b, Huh-7
Escherichia coli [4] = experiment: Antibacterial activity against multi-resistant Escherichia coli C/16702 after 24 hrs; type: functional, organism-based
CCRF-CEM = experiment: Cytostatic activity against human CCRF-CEM cells after 72 hrs by MTT assay; type: functional, cell-based; procedure, shortened: as §1
Candida parapsilosis = experiment: Antifungal activity against Candida parapsilosis after 48 hrs; type: functional, organism-based
K562 [5] = experiment: Cytostatic activity against human K562 cells after 72 hrs by MTT assay; type: functional, cell-based; conditions: K562, 72 h; procedure, shortened: as §1
BJ = experiment: Cytostatic activity against human BJ cells after 72 hrs by MTT assay; type: ADME, cell-based; procedure, shortened: as §1
Enterococcus faecalis = experiment: Antibacterial activity against Enterococcus faecalis CCM 4224 after 24 hrs; type: functional, organism-based
[6] = Cytotoxicity against human HuH7 cells infected with Hepatitis C virus subtype 2a; type: cell-based, Huh-7
Escherichia coli [7] = experiment: Antibacterial activity against Escherichia coli CCM 3954 after 24 hrs; type: functional, organism-based
MRC5 = experiment: Cytostatic activity against human MRC5 cells after 72 hrs by MTT assay; type: ADME, cell-based; conditions: MRC5, 72 h; procedure, shortened: as §1
Pseudomonas aeruginosa [8] = experiment: Antibacterial activity against multi-resistant Pseudomonas aeruginosa A/16575 after 24 hrs; type: functional, organism-based
Pichia kudriavzevii = experiment: Antifungal activity against Candida crusei after 48 hrs; type: functional, organism-based
Candida albicans = experiment: Antifungal activity against Candida albicans after 48 hrs; type: functional, organism-based
[9] = Cytotoxicity against human HuH7 cells infected with Hepatitis C virus subtype 1b; type: cell-based, Huh-7
Pseudomonas aeruginosa [10] = experiment: Antibacterial activity against Pseudomonas aeruginosa CCM 3955 after 24 hrs; type: functional, organism-based
[11] = tested on: Staphylococcus haemolyticus; experiment: Antibacterial activity against methicillin-resistant Staphylococcus haemolyticus A/16568 after 24 hrs; type: functional, organism-based
Candida tropicalis = experiment: Antifungal activity against Candida tropicalis after 48 hrs; type: functional, organism-based
[12] = Cytostatic activity against human CEM-DNR-bulk cells after 72 hrs by MTT assay; type: functional, cell-based; procedure, shortened: as §1
K562 [13] = experiment: Cytostatic activity against paclitaxel-resistant human K562 cells after 72 hrs by MTT assay; type: functional, cell-based; conditions: K562, 72 h; procedure, shortened: as §1
HepG2 = experiment: Antiproliferative activity against human HepG2 cells after 72 hrs by XTT assay; type: functional, cell-based; conditions: HepG2, 72 h
Hepatitis C virus [14] = experiment: Antiviral activity against Hepatitis C virus subtype 2a infected in human HuH7 cells; type: functional, organism-based, Hepacivirus hominis; conditions: genotype 2a, Huh-7
Staphylococcus aureus [15] = experiment: Antibacterial activity against Staphylococcus aureus CCM 3953 after 24 hrs; type: functional, organism-based
HL-60 = experiment: Antiproliferative activity against human HL60 cells after 72 hrs by XTT assay; type: functional, cell-based; conditions: HL-60, 72 h
Procedure, shortened: (§2)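 Antiproliferative test on HL-60 promyelocytic leukemia and HeLa S3 cervical carcinoma cells growing in liquid suspension.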

[16] = Antiproliferative activity against human HeLaS3 cells after 72 hrs by XTT assay; type: functional, cell-based; conditions: HeLa S3, 72 h; procedure, shortened: as §2
Staphylococcus aureus [17] = experiment: Antibacterial activity against methicillin-resistant Staphylococcus aureus MRSA 4591 after 24 hrs; type: functional, organism-based

Row | Structure (SMILES) | IC50 (A549) [µM] | IC50 (HCT-116 [1]) [µM] | IC50 (HCT-116 [2]) [µM] | EC50 (Hepatitis C virus [3]) [µM] | Activity (Escherichia coli [4]) | IC50 (CCRF-CEM) [µM] | Activity (Candida parapsilosis) | IC50 (K562 [5]) [µM] | IC50 (BJ) [µM] | Activity (Enterococcus faecalis) | CC50 [6] [µM] | Activity (Escherichia coli [7]) | IC50 (MRC5) [µM] | Activity (Pseudomonas aeruginosa [8]) | Activity (Pichia kudriavzevii) | Activity (Candida albicans) | CC50 [9] [µM] | Activity (Pseudomonas aeruginosa [10]) | Activity [11] | Activity (Candida tropicalis) | other results
1 | COc1nc(N)nc2c1c(-c1cc3ccccc3o1)cn2[C@@H]1O[C@H](CO)[C@@H](O)[C@H]1O | > 20 | > 20 | > 20 | 8.98 | inactive | 12.7 | inactive | 14.6 | 25.6 | inactive | > 44 | inactive | 22.7 | inactive | inactive | inactive | > 44 | inactive | inactive | inactive | IC50 [12]: 16.7 µM; IC50 (K562 [13]): 15.5 µM; IC50 (HepG2): > 20 µM; EC50 (Hepatitis C virus [14]): 20.7 µM; Activity (Staphylococcus aureus [15]): inactive; IC50 (HL-60): > 20 µM; IC50 [16]: > 20 µM; Activity (Staphylococcus aureus [17]): inactive
2 | CN(C)c1ncnc2c1c(-c1cccs1)cn2[C@@H]1O[C@H](CO)[C@@H](O)[C@H]1O | > 20 | > 20 | > 20 | 16.8 | inactive | > 20 | inactive | > 20 | > 100 | inactive | > 44 | inactive | > 100 | inactive | inactive | inactive | > 44 | inactive | inactive | inactive | IC50 [12]: > 20 µM; IC50 (K562 [13]): > 20 µM; IC50 (HepG2): > 20 µM; EC50 (Hepatitis C virus [14]): > 44 µM; Activity (Staphylococcus aureus [15]): inactive; IC50 (HL-60): 11.8 µM; IC50 [16]: > 20 µM; Activity (Staphylococcus aureus [17]): inactive
3 | COc1ncnc2c1ccn2[C@@H]1O[C@H](CO)[C@@H](O)[C@H]1O | > 20 | > 20 | > 20 | > 44 | inactive | > 20 | inactive | > 20 | > 100 | inactive | > 44 | inactive | > 100 | inactive | inactive | inactive | > 44 | inactive | inactive | inactive | IC50 [12]: > 20 µM; IC50 (K562 [13]): > 20 µM; IC50 (HepG2): > 20 µM; EC50 (Hepatitis C virus [14]): > 44 µM; Activity (Staphylococcus aureus [15]): inactive; IC50 (HL-60): > 20 µM; IC50 [16]: > 20 µM; Activity (Staphylococcus aureus [17]): inactive
4 | O=c1[nH]cnc2c1c(-c1ccco1)cn2[C@@H]1O[C@H](CO)[C@@H](O)[C@H]1O | > 20 | 18.3 | > 20 | > 44 | inactive | > 20 | inactive | 15.5 | > 100 | inactive | > 44 | inactive | > 100 | inactive | inactive | inactive | > 44 | inactive | inactive | inactive | IC50 [12]: > 20 µM; IC50 (K562 [13]): 17.8 µM; IC50 (HepG2): > 15 µM; EC50 (Hepatitis C virus [14]): > 44 µM; Activity (Staphylococcus aureus [15]): inactive; IC50 (HL-60): 2.2 µM; IC50 [16]: 5.78 µM; Activity (Staphylococcus aureus [17]): inactive
5 | Cc1ncnc2c1c(-c1cc3ccccc3o1)cn2[C@@H]1O[C@H](CO)[C@@H](O)[C@H]1O | > 20 | > 20 | > 20 | 6.76 | inactive | 17.3 | inactive | 19.5 | 93.9 | inactive | > 44 | inactive | 84.4 | inactive | inactive | inactive | > 44 | inactive | inactive | inactive | IC50 [12]: > 20 µM; IC50 (K562 [13]): > 20 µM; IC50 (HepG2): > 20 µM; EC50 (Hepatitis C virus [14]): 40.2 µM; Activity (Staphylococcus aureus [15]): inactive; IC50 (HL-60): > 20 µM; IC50 [16]: > 20 µM; Activity (Staphylococcus aureus [17]): inactive
6 | CNc1ncnc2c1c(I)cn2[C@@H]1O[C@H](CO)[C@@H](O)[C@H]1O | > 100 | > 100 | > 100 | > 44 | inactive | > 100 | inactive | > 100 | > 100 | inactive | > 44 | inactive | > 100 | inactive | inactive | inactive | > 44 | inactive | inactive | inactive | IC50 [12]: > 20 µM; IC50 (K562 [13]): > 20 µM; IC50 (HepG2): > 20 µM; EC50 (Hepatitis C virus [14]): > 44 µM; Activity (Staphylococcus aureus [15]): inactive; IC50 (HL-60): > 20 µM; IC50 [16]: > 20 µM; Activity (Staphylococcus aureus [17]): inactive
7 | Nc1nc2c(c(-c3ccsc3)cn2[C@@H]2O[C@H](CO)[C@@H](O)[C@H]2O)c(=O)[nH]1 | > 20 | > 20 | > 20 | > 44 | inactive | > 20 | inactive | > 20 | > 100 | inactive | > 44 | inactive | > 100 | inactive | inactive | inactive | > 44 | inactive | inactive | inactive | IC50 [12]: > 20 µM; IC50 (K562 [13]): 18.3 µM; IC50 (HepG2): > 20 µM; EC50 (Hepatitis C virus [14]): > 44 µM; Activity (Staphylococcus aureus [15]): inactive; IC50 (HL-60): > 20 µM; IC50 [16]: > 20 µM; Activity (Staphylococcus aureus [17]): inactive
8 | CN(C)c1ncnc2c1ccn2[C@@H]1O[C@H](CO)[C@@H](O)[C@H]1O | > 20 | 18.4 | 5.09 | 0.27 | inactive | 0.63 | inactive | 5.28 | 5.3 | inactive | > 44 | inactive | 58.2 | inactive | inactive | inactive | > 44 | inactive | inactive | inactive | IC50 [12]: 2.6 µM; IC50 (K562 [13]): 0.89 µM; IC50 (HepG2): 1.81 µM; EC50 (Hepatitis C virus [14]): 0.97 µM; Activity (Staphylococcus aureus [15]): inactive; IC50 (HL-60): 0.87 µM; IC50 [16]: 10.6 µM; Activity (Staphylococcus aureus [17]): inactive
9 | Cc1ncnc2c1c(-c1ccsc1)cn2[C@@H]1O[C@H](CO)[C@@H](O)[C@H]1O | > 20 | 0.46 | 1.43 | 4.47 | inactive | 11.2 | inactive | 0.32 | 96.9 | inactive | > 44 | inactive | > 100 | inactive | inactive | inactive | > 44 | inactive | inactive | inactive | IC50 [12]: 8.56 µM; IC50 (K562 [13]): 5.55 µM; IC50 (HepG2): 4.72 µM; EC50 (Hepatitis C virus [14]): > 44 µM; Activity (Staphylococcus aureus [15]): inactive; IC50 (HL-60): 0.35 µM; IC50 [16]: 14.3 µM; Activity (Staphylococcus aureus [17]): inactive
